Active and inactive are the calls of the source. The rule behind the calls is not given here.
Assays:
RPMI-8226 [1] = test: Cell cycle arrest in human RPMI8226 cells assessed as accumulation at sub-G1 phase after 24 hrs using propidium iodide and BrdU staining by flow cytometry; type: functional, cell-based
Method in brief: (§1)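 Asynchronously growing RPMI-8226 multiple myeloma cells were exposed for 24 h. Cells were double-stained with propidium iodide and BrdU and analysed by flow cytometry for G1, S, G2/M and BrdU-positive fractions. The subG1 population was taken as indicative of apoptosis.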

RPMI-8226 [2] = test: Induction of apoptosis in human RPMI8226 cells assessed as induction of caspase7 activation at 20 uM after 24 hrs by immunoblot analysis; type: functional, cell-based; conditions: in the assay text read “by fluorogenic assay” for “by immunoblot analysis”
Method in brief: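 RPMI-8226 cells were treated continuously for 24 h and lysed in CHAPS extraction buffer (pH 7.4) on ice, then clarified, with protein equalized by Bradford. Lysates were incubated 1 h with 100 μM Ac-DEVD-AMC in PIPES/DTT buffer (pH 7.3), with 100 μM Ac-DEVD-CHO added for negative controls. Fluorescence was read at 355/460 nm.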

[3] = biological target: T1, Retinoblastoma-associated protein (Homo sapiens) (UniProt P06400); test: Inhibition of retinoblastoma protein in human MCF7 cells assessed as reduction of cyclin A level at 2.5 to 40 uM after 24 hrs by immunoblotting; type: cell-based
T1 sequence (whole entry): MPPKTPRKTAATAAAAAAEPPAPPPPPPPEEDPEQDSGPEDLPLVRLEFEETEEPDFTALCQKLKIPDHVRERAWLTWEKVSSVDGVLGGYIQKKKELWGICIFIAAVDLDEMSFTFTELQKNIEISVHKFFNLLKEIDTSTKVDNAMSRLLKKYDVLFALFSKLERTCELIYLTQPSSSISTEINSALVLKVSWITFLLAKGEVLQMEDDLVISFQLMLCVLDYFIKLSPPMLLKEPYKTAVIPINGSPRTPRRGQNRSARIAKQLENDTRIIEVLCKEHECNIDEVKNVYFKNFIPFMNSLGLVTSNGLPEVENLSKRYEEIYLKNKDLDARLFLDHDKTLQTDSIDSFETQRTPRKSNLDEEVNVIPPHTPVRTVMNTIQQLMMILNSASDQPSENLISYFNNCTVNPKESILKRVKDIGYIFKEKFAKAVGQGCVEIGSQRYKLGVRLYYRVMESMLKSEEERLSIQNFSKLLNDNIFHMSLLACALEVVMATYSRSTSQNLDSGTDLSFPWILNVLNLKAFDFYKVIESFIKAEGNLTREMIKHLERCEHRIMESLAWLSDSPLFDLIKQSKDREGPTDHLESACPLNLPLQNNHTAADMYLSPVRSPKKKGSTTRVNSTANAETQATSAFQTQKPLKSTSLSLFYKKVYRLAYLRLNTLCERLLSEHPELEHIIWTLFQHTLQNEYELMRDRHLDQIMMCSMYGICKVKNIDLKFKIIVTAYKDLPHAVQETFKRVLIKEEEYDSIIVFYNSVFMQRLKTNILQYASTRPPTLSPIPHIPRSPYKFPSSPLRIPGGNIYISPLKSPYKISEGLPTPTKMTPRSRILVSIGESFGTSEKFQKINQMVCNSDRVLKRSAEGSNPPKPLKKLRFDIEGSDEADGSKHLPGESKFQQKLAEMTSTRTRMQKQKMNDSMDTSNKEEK
Method in brief: (§2)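 Asynchronous, exponentially growing MCF-7 cells were exposed 24 h to a range of concentrations. Total lysates were made in Laemmli buffer, run on SDS-PAGE and blotted to nitrocellulose. Membranes were probed overnight at 4 °C with specific or phosphospecific antibodies (pRb S249/T252, S780, S795, S807/811), with tubulin as loading control and ECL detection.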

[4] = biological target: Cyclin-dependent kinase 1/cyclin B1 (Homo sapiens) (UniProt P06493+P14635); conditions: at 10 µM
Cyclin-dependent kinase 1/cyclin B1 (Homo sapiens), sequence (P06493 whole entry, looked up): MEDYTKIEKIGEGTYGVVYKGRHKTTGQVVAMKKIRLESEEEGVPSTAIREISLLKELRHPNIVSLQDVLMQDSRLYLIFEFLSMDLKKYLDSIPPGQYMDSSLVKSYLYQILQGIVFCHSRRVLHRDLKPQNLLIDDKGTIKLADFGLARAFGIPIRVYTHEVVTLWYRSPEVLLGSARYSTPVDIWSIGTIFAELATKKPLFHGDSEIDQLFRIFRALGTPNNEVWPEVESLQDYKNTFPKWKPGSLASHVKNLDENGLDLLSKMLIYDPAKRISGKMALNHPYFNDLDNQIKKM
Cyclin-dependent kinase 1/cyclin B1 (Homo sapiens), sequence (P14635 whole entry, looked up): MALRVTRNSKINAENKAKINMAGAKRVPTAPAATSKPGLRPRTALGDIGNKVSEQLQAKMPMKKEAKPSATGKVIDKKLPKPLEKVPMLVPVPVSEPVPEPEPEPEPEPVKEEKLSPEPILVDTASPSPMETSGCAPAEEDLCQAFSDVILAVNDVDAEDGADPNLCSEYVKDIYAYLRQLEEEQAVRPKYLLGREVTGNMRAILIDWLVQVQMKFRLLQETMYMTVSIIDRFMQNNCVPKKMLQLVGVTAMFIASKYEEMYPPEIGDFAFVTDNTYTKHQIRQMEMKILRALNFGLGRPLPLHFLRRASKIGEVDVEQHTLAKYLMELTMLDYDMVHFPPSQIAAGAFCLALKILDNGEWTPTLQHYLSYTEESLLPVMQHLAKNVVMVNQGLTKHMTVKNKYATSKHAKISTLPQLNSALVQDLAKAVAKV

[5] = biological target: Glycogen synthase kinase-3 beta (Homo sapiens) (UniProt P49841); test: Inhibition of human recombinant GSK3B at 10 uM
Glycogen synthase kinase-3 beta (Homo sapiens), sequence (P49841 whole entry, looked up): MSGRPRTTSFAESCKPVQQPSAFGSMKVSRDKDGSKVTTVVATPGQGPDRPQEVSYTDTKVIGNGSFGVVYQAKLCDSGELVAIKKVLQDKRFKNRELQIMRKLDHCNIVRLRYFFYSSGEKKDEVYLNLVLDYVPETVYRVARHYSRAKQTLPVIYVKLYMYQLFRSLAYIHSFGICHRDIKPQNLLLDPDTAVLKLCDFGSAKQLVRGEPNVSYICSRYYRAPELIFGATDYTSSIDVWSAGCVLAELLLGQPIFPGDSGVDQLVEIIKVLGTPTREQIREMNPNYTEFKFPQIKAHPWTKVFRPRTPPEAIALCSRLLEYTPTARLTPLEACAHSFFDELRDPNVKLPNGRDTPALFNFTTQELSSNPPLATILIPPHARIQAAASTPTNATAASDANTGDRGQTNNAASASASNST

RPMI-8226 [6] = test: Induction of apoptosis in human RPMI8226 cells assessed as increase in caspase3 activation after 24 hrs by immunoblot analysis; type: functional, cell-based
[7] = biological target: T1, Retinoblastoma-associated protein (Homo sapiens); test: Inhibition of retinoblastoma protein in human MCF7 cells assessed as reduction of cyclin E level at 2.5 to 40 uM after 24 hrs by immunoblotting; type: cell-based; method in brief: as §2
K562 = test: Cytotoxicity against human K562 cells after 72 hrs by fluoroskan ascent microplate reader analysis; type: functional, cell-based; conditions: K562, 72 h
Method in brief: (§3)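 Cells were grown in DMEM with 10% FCS and 4 mM glutamine at 37 °C under CO2, then plated at densities suited to each line. Compounds were added as 3-fold dilutions in triplicate for 72 h.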

[8] = biological target: Cellular tumor antigen p53 (Homo sapiens) (UniProt P04637); test: Induction of p53-dependent transcriptional activity in human MCF7 cells assessed as increase of p21 WAF1 level at 10 uM after 24 hrs by immunofluorescence assay; type: cell-based; conditions: in the assay text read “by immunoblotting analysis” for “by immunofluorescence assay”
Cellular tumor antigen p53 (Homo sapiens), sequence (P04637 whole entry, looked up): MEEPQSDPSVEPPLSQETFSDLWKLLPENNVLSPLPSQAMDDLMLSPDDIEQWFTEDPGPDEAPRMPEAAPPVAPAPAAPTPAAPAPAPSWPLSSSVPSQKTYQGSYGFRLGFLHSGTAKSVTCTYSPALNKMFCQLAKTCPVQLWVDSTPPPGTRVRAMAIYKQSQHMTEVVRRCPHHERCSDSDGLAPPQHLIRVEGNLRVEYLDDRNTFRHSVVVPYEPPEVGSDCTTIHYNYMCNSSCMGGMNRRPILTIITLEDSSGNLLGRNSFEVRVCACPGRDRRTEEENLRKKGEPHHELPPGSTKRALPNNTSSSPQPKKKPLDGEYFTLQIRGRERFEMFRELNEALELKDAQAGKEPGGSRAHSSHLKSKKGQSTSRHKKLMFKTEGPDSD
Method in brief: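 MCF-7 cells were exposed 24 h to 10 μM. Total lysates were made in Laemmli buffer, run on SDS-PAGE and blotted to nitrocellulose, then probed with antibodies to p53, p21WAF1 and Mdm-2, with peroxidase secondary and ECL detection.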

RPMI-8226 [9] = test: Cell cycle arrest in human RPMI8226 cells assessed as decrease in S phase cell population after 24 hrs using propidium iodide and BrdU staining by flow cytometry; type: functional, cell-based; method in brief: as §1
RPMI-8226 [10] = test: Induction of apoptosis in human RPMI8226 cells assessed as induction of caspase3 activation at 20 uM after 24 hrs by immunoblot analysis; type: functional, cell-based
BT-474 = test: Cytotoxicity against human BT474 cells after 72 hrs by fluoroskan ascent microplate reader analysis; type: functional, cell-based; conditions: BT-474, 72 h; method in brief: as §3
[11] = biological target: Ribosomal protein S6 kinase alpha-5 (Homo sapiens) (UniProt O75582); test: Inhibition of human recombinant MSK1 at 10 uM
Ribosomal protein S6 kinase alpha-5 (Homo sapiens), sequence (O75582 whole entry, looked up): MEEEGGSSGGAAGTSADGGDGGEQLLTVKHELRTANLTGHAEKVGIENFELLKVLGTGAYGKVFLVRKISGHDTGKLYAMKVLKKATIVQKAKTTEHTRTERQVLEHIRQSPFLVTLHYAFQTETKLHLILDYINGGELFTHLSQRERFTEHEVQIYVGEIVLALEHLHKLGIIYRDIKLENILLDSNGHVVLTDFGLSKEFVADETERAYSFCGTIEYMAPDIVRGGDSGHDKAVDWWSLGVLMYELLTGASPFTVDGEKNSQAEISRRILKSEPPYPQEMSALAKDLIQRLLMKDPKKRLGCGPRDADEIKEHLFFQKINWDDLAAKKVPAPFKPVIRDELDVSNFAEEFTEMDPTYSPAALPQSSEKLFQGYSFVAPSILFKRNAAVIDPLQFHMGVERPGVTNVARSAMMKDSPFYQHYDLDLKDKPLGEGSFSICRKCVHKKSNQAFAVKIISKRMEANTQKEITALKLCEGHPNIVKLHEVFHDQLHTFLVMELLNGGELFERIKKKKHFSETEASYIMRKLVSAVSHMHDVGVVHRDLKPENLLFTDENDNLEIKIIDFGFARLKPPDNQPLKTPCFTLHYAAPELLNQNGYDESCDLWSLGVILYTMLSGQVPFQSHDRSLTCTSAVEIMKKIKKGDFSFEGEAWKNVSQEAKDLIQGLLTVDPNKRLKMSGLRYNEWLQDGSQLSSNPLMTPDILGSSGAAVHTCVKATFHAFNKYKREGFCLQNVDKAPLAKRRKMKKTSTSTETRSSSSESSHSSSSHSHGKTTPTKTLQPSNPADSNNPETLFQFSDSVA

RPMI-8226 [12] = test: Cell cycle arrest in human RPMI8226 cells assessed as reduction of actively replicating DNA level at 80 uM after 24 hrs using propidium iodide and BrdU staining by flow cytometry; type: functional, cell-based; method in brief: as §1
A549 = test: Cytotoxicity against human A549 cells after 72 hrs by fluoroskan ascent microplate reader analysis; type: functional, cell-based; conditions: A549, 72 h; method in brief: as §3

inhibition [3]: inactive | inhibition [4]: 84% | inhibition [5]: 54% | inhibition [7]: inactive | Activity [8]: Active | inhibition [11]: 39%
Structure (SMILES): CC[C@H](CO)Nc1nc(NCc2ccccc2)c2[nH]nc(C(C)C)c2n1
Activity (RPMI-8226 [1]): Active | Activity (RPMI-8226 [2]): Active | Activity (RPMI-8226 [6]): Active | IC50 (K562): 7.7 µM | Activity (RPMI-8226 [9]): Active | Activity (RPMI-8226 [10]): Active | IC50 (BT-474): 8.5 µM | Activity (RPMI-8226 [12]): Active | IC50 (A549): 7.1 µM
